The record followed here is ChEMBL document CHEMBL1139827, “Synthesis and pharmacological profile of serofendic acids A and B” (Bioorg Med Chem, 2007).

Calls of active or inactive are those of the source. The rule behind the calls is not given here.

For data set [1], the system named is Cerebral cortex. Kind of data set: Protective effect against glutamate-induced neurotoxicity in fetal rat cerebral cortex at 1 uM after 24 hrs. In kind it is functional, tissue-based. The essentials: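 Primary cortical neurons from fetal Wistar rats (17–19 days gestation), used after 11–15 days in vitro; cytosine arabinoside 10 µM added at day 6. Compound present 1 h before, during and 24 h after 10 min exposure to 500 µM Glu. Viability by trypan blue exclusion (>200 cells/coverslip, five coverslips), % unstained cells; means ± SEM.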

Data set [2] is described as follows: AUC in Sprague-Dawley rat at 1 mg/kg, iv. In kind it is ADME, organism-based. Set-up: dose 1 mg/kg, route intravenous. Conditions: plasma. The method in brief: (§1)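 Fasted SD rats (n = 3, 290–260 g) given 1 mg/kg iv, dosing solution 1 mg/ml in 30% DMSO/5% glucose. Blood sampled at 0.25, 0.5, 1, 2, 4, 6 and 8 h. Plasma (0.1 ml) mixed with MeOH/HClO4 (500:1, 0.2 ml), centrifuged 12,000 rpm for 5 min and filtered. Plasma PK parameters derived from these samples.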

In data set [3] the test system is Cerebral cortex. Put plainly: Protective effect against glutamate-induced neurotoxicity in fetal rat cerebral cortex after 24 hrs. In kind it is functional, tissue-based. The method in brief: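 Wistar fetal rat cortical neurons (E17–19) grown on polyethyleneimine-coated coverslips, 10 µM cytosine arabinoside added from day 6, used at 11–15 DIV. Exposed to 500 µM Glu for 10 min; compound present 1 h before, during and 24 h after. Viability by trypan blue exclusion, >200 cells per coverslip, five coverslips, mean ± SEM.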

Data set [4] can be described thus: Total clearance in Sprague-Dawley rat at 1 mg/kg, iv. Conditions: in vivo. Set-up: dose 1 mg/kg, route intravenous. In kind it is ADME, organism-based. The essentials: as §1
The nature of data set [5]: Half life in Sprague-Dawley rat at 1 mg/kg, iv. Conditions: in vivo. Set-up: dose 1 mg/kg, route intravenous. In kind it is ADME, organism-based. The method in brief:
as §1

The nature of data set [6]: Volume of distribution at steady state in Sprague-Dawley rat at 1 mg/kg, iv. Format: ADME, organism-based. Set-up: dose 1 mg/kg, route intravenous. Conditions: in vivo, read-out: Vdss. The essentials: as §1
Data set [7] is described as follows: Half life in Sprague-Dawley rat at 5 mg/kg, po. In kind it is ADME, organism-based. Set-up: dose 5 mg/kg, route oral. Conditions: in vivo. The method in brief: (§2)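 Fasted SD rats (n = 3) dosed orally at 5 mg/kg, 1 mg/ml in 0.5% methyl cellulose. Plasma sampled at 0.25, 0.5, 1, 2, 4, 6 and 8 h. Plasma (0.1 ml) deproteinized with MeOH/HClO4 (500:1, 0.2 ml), spun 12,000 rpm for 5 min, filtered. Bioavailability set against the 1 mg/kg iv dosing.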

Data set [8] in a line: Tmax in Sprague-Dawley rat at 5 mg/kg, po. In kind it is ADME, organism-based. Set-up: dose 5 mg/kg, route oral. Conditions: in vivo. The method in brief:
as §2

Data set [9] in a line: Cmax in Sprague-Dawley rat at 5 mg/kg, po. Format: ADME, organism-based. Set-up: dose 5 mg/kg, route oral. Conditions: in vivo. The method in brief:
as §2

Data set [10] in a line: Ratio of drug level in brain to plasma in Sprague-Dawley rat at 1 mg/kg, iv after 0.5 hr. Format: ADME, organism-based. Set-up: dose 1 mg/kg, route intravenous. Conditions: read-out: BPR. The method in brief:
(§3)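 SD rats (n = 3, fasted) given 1 mg/kg iv in 30% DMSO/5% glucose. Brain and blood taken at 0.5 and 2 h. Brain homogenized (20% saline). Brain homogenate or plasma (0.1 ml) treated with MeOH/HClO4 (500:1, 0.2 ml), centrifuged 12,000 rpm for 5 min, filtered. Brain-to-plasma concentration ratio calculated.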

Data set [11] in a line: Oral bioavailability in Sprague-Dawley rat at 5 mg/kg. Format: ADME, organism-based. Conditions: in vivo. The method in brief: as §2
Data set [12] is described as follows: AUC in Sprague-Dawley rat at 5 mg/kg, po. In kind it is ADME, organism-based. Set-up: dose 5 mg/kg, route oral. Conditions: plasma. The essentials:
as §2

Data set [13] in a line: Ratio of drug level in brain to plasma in Sprague-Dawley rat at 1 mg/kg, iv after 2 hrs. Conditions: read-out: BPR. Format: ADME, organism-based. Set-up: dose 1 mg/kg, route intravenous. The method in brief:
as §3

Consider `C[C@]12N[C@H](Cc3ccccc31)c1ccccc12`, for which the outcome in data set [1] was Active.

`C[S@+]([O-])C[C@H]1[C@H]2CC[C@@]3(CC[C@H]4[C@@](C)(CCC[C@]4(C)C(=O)O)[C@@H]3C2)[C@@H]1O` [SEROFENDIC ACID A] yielded an exposure (AUC) in [2] of 1950 ng·h/mL. The result in [3] was Active. In data set [4], this molecule showed a clearance of 8.67 mL/min/kg. The half-life in [5] is 28.8 min. Further, the Vd in data set [6] amounted to 0.33 L/kg.

For `C[S@@+]([O-])C[C@H]1[C@H]2CC[C@@]3(CC[C@H]4[C@@](C)(CCC[C@]4(C)C(=O)O)[C@@H]3C2)[C@@H]1O` [SEROFENDIC ACID B], the AUC in data set [2] is 2780 ng·h/mL; in [12], 5640 ng·h/mL. In addition, the results for the half-life in data set [7] and in [5] were 234 min and 39 min, respectively. Also, in data set [8], the Tmax came out at 19.8 min. For the same molecule, the Cmax in [9] came to 2050 ng/mL. Further, the outcome in data set [3] was Active. For the same molecule, the clearance in data set [4] is 6 mL/min/kg. In addition, the Kp at 0.5 h in data set [10] was 0.021. Further, the bioavailability in [11] was 41%. Besides, in [6], the Vd turned out to be 0.33 L/kg.

With `COC(=O)[C@@]1(C)CCC[C@@]2(C)[C@@H]3C[C@@H]4CC[C@@]3(CC[C@@H]21)[C@H](O)[C@H]4C[S+](C)[O-]` (stereo partly drawn) [SEROFENDIC ACID METHYLESTER], the AUC in [2] was determined as 1440 ng·h/mL. Also, the clearance in data set [4] is 14.7 mL/min/kg. Also, in data set [10], the Kp at 0.5 h stood at 2.2. In data set [5], this molecule gave a half-life of 33 min. In data set [6], the Vd is 0.57 L/kg. Also, the Kp at 2 h in [13] turned out to be 2.21.

What is called AUC is the area under the concentration-time curve, a measure of exposure. The low end stands for low exposure, the high end for high exposure. What is called clearance is a measure of how efficiently the substance is removed, as volume per time. Low values mean inefficient removal, high ones efficient removal. A word on the half-life: it is how long it takes for the measured level to halve. For orientation: Tmax means the time at which the peak concentration occurs. Usually Cmax stands for the maximum level reached in the sampled fluid or tissue. By bioavailability is commonly meant dose-corrected exposure relative to a reference, in per cent. A higher bioavailability goes with good availability.
